Data set [1] in a line: folding enthalpy; higher = less favourable; fluorescence melt of hairpins on a sequencing array, two-state fit. Particulars: sodium 0.088 M. In outline:
(§1)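 Library hairpins on a sequenced MiSeq flow cell carried annealed Cy3 and quencher oligos, and their Cy3 fluorescence was imaged in 50 mM Na-HEPES pH 8.0 with 25 mM NaCl, in 2.5 °C steps up to 60 °C. Signals were normalised to Cy3 before quenching and to control constructs. Melting temperature and folding enthalpy were obtained from bootstrapped two-state fits, combined by inverse-variance weighting across four replicates, and the fitted temperatures were then raised by 9.35 °C to match UV melts.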

A short description of data set [2]: melting temperature; fluorescence melt of hairpins on a sequencing array, two-state fit, raised by 9.35 °C to match UV melts. The note with it: sodium 0.088 M. In outline: as §1

On to GCTCCAGGAAACTGGGGC ((.((((....)))).)), for which, in data set [1], the folding enthalpy was -39.6 kcal/mol. Besides, the Tm in data set [2] came out at 57.6 °C.
The corresponding values for GCTCCCGAAAGGGAAGC ((((((....))).))) are -31.8 kcal/mol and 59.3 °C.
The corresponding values for GCTCCCGAAAGGGCCAGC ((((((....)))..))) are -11.7 kcal/mol and 34.8 °C.
On to GCTCCCGCGAAAGCGAGC (((..(((....)))))), for which the folding enthalpy in data set [1] was -10.7 kcal/mol. The Tm in data set [2] was 37.5 °C.
Regarding GCTCCCGGAAACGAGAGC ((((.((....)).)))), the folding enthalpy in data set [1] was -36.5 kcal/mol. The Tm in data set [2] was 49.2 °C.
In the case of GCTCCCGGAAACGGAAGC (((.(((....))).))), the folding enthalpy in data set [1] is -28.6 kcal/mol. Also, the Tm in data set [2] turned out to be 50 °C.
The corresponding values for GCTCCGCGAAAGCACAGC (((..((....))..))) are -8.71 kcal/mol and 31.3 °C.
The corresponding values for GCTCCGCGAAAGCCTAGC (((..((....))..))) are -10.7 kcal/mol and 34.7 °C.
As for GCTCCGCGAAAGCGATGC ((..(((....)))..)), in data set [1], the folding enthalpy was -13.3 kcal/mol. The Tm in data set [2] was 40.8 °C.
Consider GCTCCGCGAAAGCGCAGC (((.(((....))).))), for which the folding enthalpy in data set [1] is -29.8 kcal/mol. Also, the Tm in data set [2] amounted to 45.5 °C.
GCTCCGCGAAAGCGGCGC ((.((((....)))).)): the folding enthalpy in data set [1] is -18.6 kcal/mol. The Tm in data set [2] is 65.1 °C.
For the sequence GCTCCGCGAAAGCTGGGC ((.(.((....)).).)), in data set [1], the folding enthalpy was -21.5 kcal/mol. In addition, the Tm in data set [2] was found to be 44.9 °C.
The corresponding values for GCTCCGCGAAAGCTTAGC (((..((....))..))) are -14.4 kcal/mol and 35.1 °C.
The corresponding values for GCTCCGGGAAACCGGGGC ((.((((....)))).)) are -43 kcal/mol and 63.8 °C.
On to GCTCCTCCGAAAGGAAGC (((..(((....)))))), for which, in data set [1], the folding enthalpy is -15.9 kcal/mol. Moreover, in data set [2], the Tm was 34.2 °C.
The corresponding values for GCTCCTCGAAAGAGAGC (((.(((....)))))) are -30 kcal/mol and 49.2 °C.
Regarding GCTCCTCGAAAGAGCAGC (((.(((....))).))), the folding enthalpy in data set [1] is -21.5 kcal/mol. In data set [2], the Tm is 40.6 °C.
The corresponding values for GCTCCTGAAAAGGAGC ((((((....)))))) are -42.6 kcal/mol and 68.5 °C.
The corresponding values for GCTCGAGGAAACTTGGGC ((.(.((....)).).)) are -19.4 kcal/mol and 37.4 °C.
The corresponding values for GCTCGCCGAAAGGCAGC (((.(((....)))))) are -19.9 kcal/mol and 62.6 °C.
For the sequence GCTCGCGAAAGCGAAGC ((((((....))).))), the folding enthalpy in data set [1] is -17.6 kcal/mol. The Tm in data set [2] was found to be 65.3 °C.
Regarding GCTCGCGAAAGCGAGAGC ((((((....)))..))), in data set [1], the folding enthalpy was -9.87 kcal/mol. Further, the Tm in data set [2] was 66.7 °C.
The corresponding values for GCTCGCGAAAGCGGAAGC ((((((....)))..))) are -16.3 kcal/mol and 53.2 °C.
Turning to GCTCGCGAAAGCGTAAGC ((((((....)))..))), the folding enthalpy in data set [1] was -13.4 kcal/mol. Further, the Tm in data set [2] came to 51.3 °C.
The corresponding values for GCTCGCGAAAGCGTCAGC ((((((....)))..))) are -12.3 kcal/mol and 41.4 °C.
For GCTCGCGGAAACGCAAGC (((.(((....))).))), the folding enthalpy in data set [1] was -28.7 kcal/mol. Moreover, in data set [2], the Tm stood at 49.8 °C.
The corresponding values for GCTCGGCGAAAGCAGCGC ((.(.((....)).).)) are -14 kcal/mol and 58.5 °C.
The corresponding values for GCTCGGCGAAAGCAGGGC ((.(.((....)).).)) are -14 kcal/mol and 67.7 °C.
For the sequence GCTCGGCGAAAGCCCCGC ((..(((....)))..)), in data set [1], the folding enthalpy was -4.44 kcal/mol. Further, in data set [2], the Tm came out at 44.6 °C.
With GCTCGGCGAAAGCCCGGC ((..(((....)))..)), the folding enthalpy in data set [1] is -7.98 kcal/mol. The Tm in data set [2] was determined as 56.9 °C.
The corresponding values for GCTCGGCGAAAGCCCTGC ((..(((....)))..)) are -7.65 kcal/mol and 53.4 °C.
Consider GCTCGGCGAAAGCGCAGC (((..((....))..))), for which, in data set [1], the folding enthalpy was -9.7 kcal/mol. The Tm in data set [2] was found to be 51.1 °C.
In the case of GCTCGGCGAAAGCTTAGC (((..((....))..))), in data set [1], the folding enthalpy was -15.3 kcal/mol. Further, the Tm in data set [2] amounted to 40.9 °C.
On to GCTCGGGCGAAAGCCAGC (((..(((....)))))), for which the folding enthalpy in data set [1] is -8.16 kcal/mol. Moreover, in data set [2], the Tm came to 52 °C.
Consider GCTCGTCGAAAGACAGC (((.(((....)))))), for which the folding enthalpy in data set [1] was -29.6 kcal/mol. In data set [2], the Tm was determined as 51.4 °C.
The corresponding values for GCTCGTGGAAACACAAGC (((.(((....))).))) are -20 kcal/mol and 43.9 °C.
In the case of GCTCGTGGAAACACGGGC ((.((((....)))).)), the folding enthalpy in data set [1] is -37.1 kcal/mol. The Tm in data set [2] was 62.2 °C.

These data come from the array DNA melting data of Ke et al. (doi:10.1101/2024.01.08.574731).
